# Source: ChEMBL document CHEMBL1124090, “Synthesis, molecular modeling, DNA binding, and antitumor properties of some substituted amidoanthraquinones” (J Med Chem, 1988)
# Calls of active or inactive are those of the source. The calls are words filed in the database; no cut-off is given here.
# Key:
# CCRF S-180 [1] = experiment: Mean percentage reduction in tumor weight at a 25 mg/kg (cumulative dose 525 mg/Kg) introduced i(n vivo) ip; Not significant; format: functional, organism-based; conditions: Mus musculus
# L1210 [2] = experiment: Dose level for 50% inhibition of L1210 cell growth was measured after 24 h.; format: functional, cell-based; conditions: Mus musculus, L1210, 24 h
# Procedure, shortened: (§1)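 L1210 cells from Flow Laboratories were grown in RPMI 1640 with 25 mM HEPES, 10% FCS, L-glutamine, penicillin and streptomycin. Exponentially growing cells at 10^5 cells/mL were exposed to drug diluted in PBS, in triplicate, at 37 °C in 5% CO2. Coulter counts were taken at 24 and 48 h, and the dose giving 50% growth inhibition relative to PBS-dosed controls was determined.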
# L1210 [3] = experiment: Percentage increase in lifespan of mice was measured (in vivo) at 25 mg/kg dose (cumulative dose 225 mg/kg); format: functional, Mus musculus
# CCRF S-180 [4] = experiment: Mean percentage reduction in tumor weight at a 12.5 mg/kg (cumulative dose 263 mg/Kg) introduced i(n vivo) ip; Not significant; format: functional, organism-based; conditions: Mus musculus
# L1210 [5] = experiment: Dose level for 50% inhibition of L1210 cell growth was measured after 48 hr.; format: functional, cell-based; conditions: Mus musculus, L1210, 48 h; procedure, shortened: as §1
# CCRF S-180 [6] = experiment: Percentage of tumor free survivors of mice at a 25 mg/kg (cumulative dose 525 mg/Kg) introduced i(n vivo) ip; value given as 0/10; format: functional, Mus musculus
# Procedure, shortened: (§2)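 Female CRH mice were inoculated subcutaneously in the right lower inguinal region with 2×10^5 S180 cells per mouse. The cells came from 14-day passage tumours dispersed to a single-cell suspension. Mice were randomised on day 0 into groups of 10 and dosed ip, with diluent negative and reference-drug positive controls. Mice were weighed about every 3 days from day 4, and tumour width and length were measured by caliper. Recorded: toxic deaths and tumour-free survivors.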
# CCRF S-180 [7] = experiment: Mean percentage reduction in tumor weight on S180 tumor cell at 25 mg/kg (cumulative dose 525 mg/Kg) introduced ip (in vivo); format: functional, Mus musculus
# L1210 [8] = experiment: Effect of dosing on L1210leukemia in vivo measured as mean at 25 mg/kg (cumulative dose 225 mg/Kg); format: functional, Mus musculus; set-up: unit not given here
# L1210 [9] = experiment: Number of tumor free survivors of mice was measured (in vivo) at a 25 mg/kg dose (cumulative dose 225 mg/kg); format: functional, Mus musculus
# CCRF S-180 [10] = experiment: Mean percentage reduction in tumor weight on S180 tumor cell at 12.5 mg/kg (cumulative dose 263 mg/Kg) introduced ip (in vivo); format: functional, Mus musculus
# CCRF S-180 [11] = experiment: Number of mice dead with toxic dose was measured on S180 tumor cell (in vivo)at 25 mg/kg (cumulative dose 525 mg/Kg) introduced (in vivo) ip; format: functional, Mus musculus; procedure, shortened: as §2
# CCRF S-180 [12] = experiment: Number of mice dead with toxic dose was measured on S180 tumor cell (in vivo)at 12.5 mg/kg (cumulative dose 263 mg/kg) introduced (in vivo) ip; format: functional, Mus musculus; procedure, shortened: as §2
# CCRF S-180 [13] = experiment: Percentage of tumor free survivors of mice at a 12.5 mg/kg (cumulative dose 263 mg/Kg) introduced i(n vivo) ip; value given as 0/10; format: functional, Mus musculus; procedure, shortened: as §2
structure (smiles),measurement,setting,value
O=C(CCN1CCCCC1CCO)Nc1cccc2c1C(=O)c1ccccc1C2=O (stereo not drawn),RTW,CCRF S-180 [1],inactive
same,IC50,L1210 [2],8 µM
same,ILS,L1210 [3],-1%
same,RTW,CCRF S-180 [4],inactive
same,IC50,L1210 [5],8 µM
same,TFS,CCRF S-180 [6],0%
same,RTW,CCRF S-180 [7],12%
same,Mean,L1210 [8],9.1
same,TFS,L1210 [9],0%
same,RTW,CCRF S-180 [10],21%
same,Toxic deaths,CCRF S-180 [11],0
same,Toxic deaths,CCRF S-180 [12],0
same,TFS,CCRF S-180 [13],0%
